This note sets out measurements from ChEMBL document CHEMBL2331356, “Synthesis of gatifloxacin derivatives and their biological activities against Mycobacterium leprae and Mycobacterium tuberculosis” (Bioorg Med Chem, 2013).

One may read the MIC as the smallest concentration in the dilution series that meets the test's criterion for growth inhibition. What is called IC50 is the concentration that gives 50% inhibition.

For test [1], the system named is Mycobacterium tuberculosis. Briefly: Antimicrobial activity against Mycobacterium tuberculosis H37Rv assessed as drug concentration causing =<1% […] bacterial growth incubated for 21 to 30 days by proportion method. In kind it is functional. Summed up:
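H37Rv grown on Löwenstein-Jensen medium; 10³ and 10⁵ CFU spread on 7H11 agar with 10% OADC containing serial twofold compound dilutions. Colonies counted after 21–30 days at 37 °C. […] Compounds dissolved in DMSO or NaOH.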

In test [2] the test system is Mycobacterium leprae [G89C].
Test [3] deals with Mycobacterium leprae. Briefly: Inhibition of Mycobacterium leprae wild type DNA gyrase GyrA/GyrB-mediated DNA cleavable complex formation assessed as compound concentration inducing 25% DNA cleavage using relaxed pBR322 DNA substrate incubated for 1 hr at 30 degC by agarose gel electrophoresis.
The subject of test [4] is Mycobacterium leprae. Briefly: Inhibition of Mycobacterium leprae DNA gyrase GyrA/GyrB assessed as reduction of enzyme supercoiling activity using relaxed pBR322 DNA substrate incubated for 2 hrs at 30 degC by ethidium bromide based gel electrophoresis.
In test [5] the target is DNA gyrase subunit A/DNA gyrase subunit B (Mycobacterium tuberculosis (strain ATCC 25618 / H37Rv), UniProt P9WG45+P9WG47). Briefly: Inhibition of Mycobacterium tuberculosis DNA gyrase GyrA/GyrB assessed as reduction of enzyme supercoiling activity using relaxed pBR322 DNA substrate incubated for 1 hr at 37 degC by ethidium bromide based gel electrophoresis.
Test [6] relates to Mycobacterium leprae [A91V]. Briefly: Inhibition of Mycobacterium leprae […] DNA gyrase GyrA/GyrB A91V mutant-mediated DNA cleavable complex formation assessed as compound concentration inducing 25% DNA cleavage using relaxed pBR322 DNA substrate incubated for 1 hr at 30 degC by agarose gel electrophoresis.

SMILES strings stand for the structures. In brackets after ≈: the same amount, converted by molar mass. Activity calls are given as the source filed them. Bounds are passed on as bounds.

Turning to `COc1c(N2C[C@@H]3CCCN[C@@H]3C2)c(F)cc2c(=O)c(C(=O)O)cn(C3CC3)c12` [MOXIFLOXACIN], the MIC in test [1] worked out at 0.5 µg/mL (≈ 1.25 µM). In test [2], the CC25 entry was “inactive”.

Consider `CCN1CCN(c2c(F)cc3c(=O)c(C(=O)O)cn(C4CC4)c3c2OC)CC1C(=O)O` (stereo not drawn), for which the CC25 in the test on Mycobacterium leprae [3] is over 240 µg/mL. Besides, the IC50 is 55 µg/mL (≈ 127 µM) in the test on Mycobacterium leprae [4] and 201 µM in test [5]. Further, the minimum inhibitory concentration (MIC) in test [1] is 32 µg/mL (≈ 73.8 µM). Further, the CC25 entry in test [2] was “inactive”.

With `CCCCNC(=O)OCC1CN(c2c(F)cc3c(=O)c(C(=O)O)cn(C4CC4)c3c2OC)CCN1` (stereo not drawn), the CC25 in the test with Mycobacterium leprae [3] amounted to 10 µg/mL (≈ 20.4 µM). Further, the values for the IC50 (with Mycobacterium leprae [4]; in test [5]) were 10 µg/mL (≈ 20.4 µM) and 34.7 µM, respectively. For the same compound, the MIC in test [1] worked out at 8 µg/mL (≈ 16.3 µM). In addition, the CC25 result in test [2] was “inactive”.

As to `CCOC(=O)C1CN(c2c(F)cc3c(=O)c(C(=O)O)cn(C4CC4)c3c2OC)CCN1` (stereo not drawn), in the test with Mycobacterium leprae [3], the CC25 came to 80 µg/mL (≈ 185 µM). The IC50 in the test on Mycobacterium leprae [4] is 17 µg/mL (≈ 39.2 µM); in test [5], 48.5 µM. In addition, the MIC in test [1] is over 32 µg/mL. Further, the CC25 result in test [2] was “inactive”.

On to `CCN1CCN(c2cc3c(cc2F)c(=O)c(C(=O)O)cn3C2CC2)CC1C(=O)O` (stereo not drawn), for which the CC25 result in test [6] and in test [2] was “inactive” throughout. For the same compound, the CC25 with Mycobacterium leprae [3] was over 240 µg/mL. Moreover, the figures for the IC50 (in the test on Mycobacterium leprae [4]; in test [5]) were 35 µg/mL (≈ 86.8 µM) and 119 µM, respectively. The MIC in test [1] stood at 32 µg/mL (≈ 79.3 µM).

Regarding `CCN(CC)C(=O)OCC1CN(c2c(F)cc3c(=O)c(C(=O)O)cn(C4CC4)c3c2OC)CCN1` (stereo not drawn), the CC25 in the test with Mycobacterium leprae [3] was determined as 60 µg/mL (≈ 122 µM). Also, the IC50 in the test on Mycobacterium leprae [4] is 20 µg/mL (≈ 40.8 µM); in test [5], 102 µM. The MIC in test [1] was found to be 32 µg/mL (≈ 65.2 µM). For the same compound, the CC25 result in test [2] was “inactive”.

On to `CCN(CC)C(=O)OCC1CN(c2cc3c(cc2F)c(=O)c(C(=O)O)cn3C2CC2)CCN1` (stereo not drawn), for which the CC25 result in test [6] and in test [2] was “inactive” each time. For the same compound, the CC25 in the test on Mycobacterium leprae [3] is over 240 µg/mL. In addition, the values for the IC50 (in the test on Mycobacterium leprae [4]; in test [5]) were 118 µg/mL (≈ 256 µM) and 575 µM, respectively. The MIC in test [1] was 128 µg/mL (≈ 278 µM).

Consider `CCCCNC(=O)OCC1CN(c2cc3c(cc2F)c(=O)c(C(=O)O)cn3C2CC2)CCN1` (stereo not drawn), for which the CC25 result in test [6] and in test [2] was “inactive” throughout. The CC25 in the test with Mycobacterium leprae [3] came to 30 µg/mL (≈ 65.1 µM). Further, the IC50 in the test with Mycobacterium leprae [4] is 22 µg/mL (≈ 47.8 µM); in test [5], 65.1 µM. Further, in test [1], the MIC stood at 16 µg/mL (≈ 34.7 µM).

As to `COc1c(N2CCNC(C(=O)O)C2)c(F)cc2c(=O)c(C(=O)O)cn(C3CC3)c12` (stereo not drawn), in the test on Mycobacterium leprae [3], the CC25 is 27 µg/mL (≈ 66.6 µM). The IC50 in the test with Mycobacterium leprae [4] was 20 µg/mL (≈ 49.3 µM); in test [5], 39.5 µM. Besides, in test [1], the MIC was 16 µg/mL (≈ 39.5 µM). Further, in test [2], the CC25 result is “inactive”.

Turning to `O=C(O)c1cn(C2CC2)c2cc(N3CCNCC3)c(F)cc2c1=O` [CIPROFLOXACIN], in the test with Mycobacterium leprae [4], the IC50 was found to be 2 µg/mL (≈ 6.04 µM). The MIC in test [1] came out at 0.5 µg/mL (≈ 1.51 µM). In addition, the CC25 result in test [2] is “inactive”.

For `O=C(O)c1cn(C2CC2)c2cc(N3CCNC(C(=O)O)C3)c(F)cc2c1=O` (stereo not drawn), in the test with Mycobacterium leprae [3], the CC25 is 30 µg/mL (≈ 79.9 µM). Moreover, the results for the IC50 (in the test with Mycobacterium leprae [4]; in test [5]) were 30 µg/mL (≈ 79.9 µM) and 53.3 µM, respectively. Besides, the MIC in test [1] stood at 32 µg/mL (≈ 85.3 µM). Also, in test [2], the CC25 result is “inactive”.

Turning to `CC1COc2c(N3CCN(C)CC3)c(F)cc3c(=O)c(C(=O)O)cn1c23` (stereo not drawn) [OFLOXACIN], the CC25 in the test with Mycobacterium leprae [3] is 10 µg/mL (≈ 27.7 µM). In addition, the IC50 with Mycobacterium leprae [4] was 8 µg/mL (≈ 22.1 µM); in test [5], 16.6 µM. Besides, the MIC in test [1] was 1 µg/mL (≈ 2.77 µM). The CC25 entry in test [2] was “inactive”.

As to `COc1c(N2CCNC(C)C2)c(F)cc2c(=O)c(C(=O)O)cn(C3CC3)c12` (stereo not drawn) [GATIFLOXACIN], the CC25 with Mycobacterium leprae [3] is 1 µg/mL (≈ 2.66 µM). Besides, the IC50 in the test with Mycobacterium leprae [4] is 3 µg/mL (≈ 7.99 µM); in test [5], 7.99 µM. In test [1], the MIC was 0.125 µg/mL (≈ 0.333 µM). For the same compound, the CC25 result in test [2] is “inactive”.

Regarding `CCOC(=O)C1CN(c2cc3c(cc2F)c(=O)c(C(=O)O)cn3C2CC2)CCN1` (stereo not drawn), the CC25 in the test with Mycobacterium leprae [3] worked out at 20 µg/mL (≈ 49.6 µM). Also, the results for the IC50 (in the test on Mycobacterium leprae [4]; in test [5]) were 20 µg/mL (≈ 49.6 µM) and 66.9 µM, respectively. Further, the MIC in test [1] came out at 4 µg/mL (≈ 9.92 µM). Also, the CC25 entry in test [2] was “inactive”.
